Data taken from ChEMBL document CHEMBL1142555, “Cytotoxic activity of some phenanthroindolizidine N-oxide alkaloids from Cynanchum vincetoxicum” (J Nat Prod, 2000).

Tests used:
[1] = Cytotoxicity against drug-resistant human KB31 cells after 72 hrs by MTS reduction assay; assay type: functional, cell-based; conditions: KB 3-1, 72 h, in the assay text read “drug-sensitive” for “drug-resistant”
Procedure, shortened: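 KB-3-1 cells grown as monolayers in DMEM with 10% FBS at 37 °C and 5% CO2, harvested by trypsin at 70-80% confluence and seeded at 4 × 10^3/well for 24 h. Dilutions of DMSO stock in medium were added (DMSO ≤0.25% final, also in controls), six wells per concentration, for 72 h. Viable cells were read by MTS/PMS, 50 min, A492. IC50 came from three passages.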

[2] = Cytotoxicity against multidrug-resistant human KBV1 cells after 72 hrs by MTS reduction assay; assay type: functional, cell-based; conditions: KB-V1, 72 h
Procedure, shortened: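 KB-V1 multidrug-resistant line (P-170 glycoprotein) kept without vinblastine, using passages 5-15, in DMEM/10% FBS at 37 °C and 5% CO2. Cells were trypsinized at 60-70% confluence and seeded at 7 × 10^3/well for 24 h. Compound was added in medium (DMSO ≤0.25%), six replicates per concentration, for 72 h. Read-out was MTS/PMS, 50 min, A492. IC50 came from three separate passages.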

[3] = Resistance index, ratio of IC50 for human KBV1 cells to IC50 for human KB31 cells; assay type: functional
Procedure, shortened: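 Ratio of the IC50 in KB-V1 cells to the IC50 in parental KB-3-1 cells, each from a 72-h MTS/PMS proliferation assay (A492) run in parallel under the same dosing conditions (DMSO ≤0.25%, six replicates per concentration, three separate determinations).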

COc1ccc2c3c(c4cc(OC)c(OC)cc4c2c1)C[C@H]1CCC[N+]1([O-])C3 (stereo not given in full)
IC50 [1]: 0.11 µM
IC50 [2]: 0.16 µM

COC(=O)c1ccccc1-c1c2ccc(=N)cc-2oc2cc(N)ccc12.Cl [RHODAMINE123]
IC50 [1]: 1.4 µM
IC50 [2]: > 500 µM
Ratio [3]: 500

COc1ccc2c3c(c4cc(OC)c(OC)cc4c2c1)[C@@H](O)[C@H]1CCC[N+]1([O-])C3 (stereo not given in full)
IC50 [1]: 0.1 µM
IC50 [2]: 0.16 µM

COc1ccc(C2=C(c3ccc(OC)c(OC)c3)C[C@H]3CCC[N+]3([O-])C2)cc1 (stereo not given in full)
IC50 [1]: 2.55 µM
IC50 [2]: 3.3 µM

CC[C@]1(O)C[C@@H]2CN(CCc3c([nH]c4ccccc34)[C@@](C(=O)OC)(c3cc4c(cc3OC)N(C)[C@H]3[C@@](O)(C(=O)OC)[C@H](OC(C)=O)[C@]5(CC)C=CCN6CC[C@]43[C@@H]65)C2)C1 [VINBLASTINE]
Ratio [3]: 210
